Published values of several laboratories.
Target: Delta-type opioid receptor (OPRD1, Homo sapiens, UniProt P41143)

| SMILES | test | setting | Ki [nM] |
| --- | --- | --- | --- |
| CC(=O)Nc1ccccc1-c1cnc2c(c1)C[C@@]1(OCCCc3ccccc3)[C@H]3Cc4ccc(O)c5c4[C@@]1(CCN3CC1CC1)[C@H]2O5 | ligand displacement, radioligand | cell membranes | > 3330 |
| Cc1cc(O)cc(C)c1C[C@H](N)C(=O)N1Cc2ccccc2CC1C(=O)NCC(=O)NC(Cc1ccc(Cl)cc1)C(=O)N(C)CCC[C@@]1(c2ccc(F)cc2)OCc2cc(C#N)ccc21 (stereo in doubt) | cell-free assay | – | 20 |
| C[C@@H](NC(=O)[C@@H](N)Cc1ccc(O)cc1)C(=O)NCC(=O)N[C@H](CC(=O)NNC(=O)C[C@H](Cc1ccccc1)NC(=O)CNC(=O)[C@@H](C)NC(=O)[C@@H](N)Cc1ccc(O)cc1)Cc1ccccc1 | ligand displacement, radioligand | – | 0.72 |
| CCCO[C@@]12Cc3cc(-c4ccccc4)cnc3[C@@H]3Oc4c(O)ccc5c4[C@@]31CCN(CC1CC1)[C@@H]2C5 | ligand displacement, radioligand | cell membranes | 7.48 |
| C[C@@H](NC(=O)[C@@H](N)Cc1ccc(O)cc1)C(=O)NCC(=O)N[C@@H](Cc1ccccc1)C(=O)N(C)CCC[C@@]1(c2ccc(F)cc2)OCc2cc(C#N)ccc21 | cell-free assay | – | 57 |
| CCCCCCCCCCCCCCCC(=O)O | ligand displacement, radioligand | cell membranes | 5100 |
| Cc1cc(O)cc(C)c1C[C@H](N)C(=O)N1Cc2ccccc2C[C@@H]1C(=O)NCC(=O)NCc1ccccc1 | ligand displacement, radioligand | cell membranes | 3.2 |
| Cc1cc(F)ccc1/N=N/C(=O)NCC1(N(C)C)CCCCC1 | cell-free assay | – | 12000 |
| Cc1cc(O)cc(C)c1C[C@H](N)C(=O)N1Cc2ccccc2C[C@H]1C(=O)NCC(=O)NCc1ccc(N)cc1 | ligand displacement, radioligand | cell membranes | 2 |
| COc1ccsc1CNCC[C@@]1(c2ccccn2)CCOC2(CCCC2)C1 | cell-free assay | – | 1400 |
| Cc1ccc(CNC(=O)CNC(=O)[C@@H]2Cc3ccccc3CN2C(=O)[C@@H](N)Cc2c(C)cc(O)cc2C)cc1 | ligand displacement, radioligand | cell membranes | 0.31 |
| CCCC[C@@H](NC(=O)[C@@H](N)Cc1c(C)cc(O)cc1C)C(=O)NCC(=O)N[C@@H](Cc1ccc(F)cc1)C(=O)N(C)CCC[C@@]1(c2ccc(F)cc2)OCc2cc(C#N)ccc21 | cell-free assay | – | 0.8 |
